Results as given in ChEMBL document CHEMBL1155942, “Synthesis and evaluation in vitro and in vivo of a 11C-labeled cyclooxygenase-2 (COX-2) inhibitor” (Bioorg Med Chem, 2008).

Key:
[1] = Biodistribution in Wistar rat white adipose tissue at ~20 MBq, iv after 60 mins; type: ADME, organism-based; conditions: in vivo, 1 h
Method in brief: (§1)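 Male Wistar rats, housed under standard conditions. Each received about 20 MBq of radiotracer iv in 0.5 mL saline with 10% ethanol. Animals were killed at 5 or 60 min post injection, and organs were excised and weighed. Activity was gamma-counted, decay-corrected and calibrated against injected-tracer aliquots, then expressed as %ID/g. Mean ± SD, four animals per time point.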

Testes [2] = test: Biodistribution in Wistar rat testes at ~20 MBq, iv after 60 mins; type: ADME, organism-based, Testis; conditions: in vivo, 1 h; method in brief: as §1
Muscle tissue [3] = test: Biodistribution in Wistar rat muscle at ~20 MBq, iv after 60 mins; type: ADME, organism-based; conditions: in vivo, 1 h; method in brief: as §1
[4] = Metabolic stability in human HT29 cells bearing mouse plasma at 20 MBq, iv after 10 mins; type: ADME, organism-based, HT-29; conditions: read-out: Stability
Method in brief: (§2)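 After iv radiotracer, arterial blood was drawn through a femoral artery catheter. Plasma was separated by centrifugation (3 min, 11,000g). Proteins were precipitated with ice-cold methanol (1.5 parts per part plasma) and centrifuged again. Supernatants were analysed by HPLC for the fraction of intact radiotracer over time.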

Spleen [5] = test: Biodistribution in Wistar rat spleen at ~20 MBq, iv after 60 mins; type: ADME, organism-based; conditions: in vivo, 1 h; method in brief: as §1
Spleen [6] = test: Biodistribution in Wistar rat spleen at ~20 MBq, iv after 5 mins; type: ADME, organism-based; conditions: in vivo; method in brief: as §1
[7] = Metabolic stability in human HT29 cells bearing mouse plasma at 20 MBq, iv after 30 mins; type: ADME, organism-based, HT-29; conditions: read-out: Stability; method in brief: as §2
Brain [8] = test: Biodistribution in Wistar rat brain at ~20 MBq, iv after 5 mins; type: ADME, organism-based; conditions: in vivo; method in brief: as §1
Thymus [9] = test: Biodistribution in Wistar rat thymus at ~20 MBq, iv after 60 mins; type: ADME, organism-based; conditions: in vivo, 1 h; method in brief: as §1
[10] = Metabolic stability in human HT29 cells bearing mouse plasma at 20 MBq, iv after 1 min; type: ADME, organism-based, HT-29; conditions: read-out: Stability; method in brief: as §2
Pancreas [11] = test: Biodistribution in Wistar rat pancreas at ~20 MBq, iv after 5 mins; type: ADME, organism-based; conditions: in vivo; method in brief: as §1
Heart [12] = test: Biodistribution in Wistar rat heart at ~20 MBq, iv after 5 mins; type: ADME, organism-based; conditions: in vivo; method in brief: as §1
Adrenal [13] = test: Biodistribution in Wistar rat adrenal at ~20 MBq, iv after 5 mins; type: ADME, organism-based, Adrenal tissue; conditions: in vivo; method in brief: as §1
[14] = Biodistribution in Wistar rat white adipose tissue at ~20 MBq, iv after 5 mins; type: ADME, organism-based; conditions: in vivo; method in brief: as §1
[15] = Metabolic stability in human HT29 cells bearing mouse plasma at 20 MBq, iv after 20 mins; type: ADME, organism-based, HT-29; conditions: read-out: Stability; method in brief: as §2
[16] = Metabolic stability in Wistar rat plasma at 30 MBq, iv after 60 mins; type: ADME, organism-based; conditions: read-out: Stability; method in brief: as §2
[17] = Metabolic stability in Wistar rat plasma at 30 MBq, iv after 10 mins; type: ADME, organism-based; conditions: read-out: Stability; method in brief: as §2
[18] = Biodistribution in Wistar rat brown adipose tissue at ~20 MBq, iv after 5 mins; type: ADME, organism-based; conditions: in vivo; method in brief: as §1
Pancreas [19] = test: Biodistribution in Wistar rat pancreas at ~20 MBq, iv after 60 mins; type: ADME, organism-based; conditions: in vivo, 1 h; method in brief: as §1
Brain [20] = test: Biodistribution in Wistar rat brain at ~20 MBq, iv after 60 mins; type: ADME, organism-based; conditions: in vivo, 1 h; method in brief: as §1
Muscle tissue [21] = test: Biodistribution in Wistar rat muscle at ~20 MBq, iv after 5 mins; type: ADME, organism-based; conditions: in vivo; method in brief: as §1
Kidney [22] = test: Biodistribution in Wistar rat kidney at ~20 MBq, iv after 60 mins; type: ADME, organism-based; conditions: in vivo, 1 h; method in brief: as §1
Liver [23] = test: Biodistribution in Wistar rat liver at ~20 MBq, iv after 5 mins; type: ADME, organism-based; conditions: in vivo; method in brief: as §1
Lung [24] = test: Biodistribution in Wistar rat lung at ~20 MBq, iv after 5 mins; type: ADME, organism-based; conditions: in vivo; method in brief: as §1
[25] = Metabolic stability in human HT29 cells bearing mouse plasma at 20 MBq, iv after 60 mins; type: ADME, organism-based, HT-29; conditions: read-out: Stability; method in brief: as §2
[26] = Metabolic stability in human HT29 cells bearing mouse plasma at 20 MBq, iv after 5 mins; type: ADME, organism-based, HT-29; conditions: read-out: Stability; method in brief: as §2
Harderian gland [27] = test: Biodistribution in Wistar rat harderian gland at ~20 MBq, iv after 60 mins; type: ADME, organism-based; conditions: in vivo, 1 h; method in brief: as §1
[28] = Metabolic stability in Wistar rat plasma at 30 MBq, iv after 1 min; type: ADME, organism-based; conditions: read-out: Stability; method in brief: as §2
Adrenal [29] = test: Biodistribution in Wistar rat adrenal at ~20 MBq, iv after 60 mins; type: ADME, organism-based, Adrenal tissue; conditions: in vivo, 1 h; method in brief: as §1
[30] = Biodistribution in Wistar rat brown adipose tissue at ~20 MBq, iv after 60 mins; type: ADME, organism-based; conditions: in vivo, 1 h; method in brief: as §1
Liver [31] = test: Biodistribution in Wistar rat liver at ~20 MBq, iv after 60 mins; type: ADME, organism-based; conditions: in vivo, 1 h; method in brief: as §1
Thymus [32] = test: Biodistribution in Wistar rat thymus at ~20 MBq, iv after 5 mins; type: ADME, organism-based; conditions: in vivo; method in brief: as §1
[33] = Metabolic stability in Wistar rat plasma at 30 MBq, iv after 30 mins; type: ADME, organism-based; conditions: read-out: Stability; method in brief: as §2
[34] = Metabolic stability in Wistar rat plasma at 30 MBq, iv after 5 mins; type: ADME, organism-based; conditions: read-out: Stability; method in brief: as §2
Blood [35] = test: Biodistribution in Wistar rat blood at ~20 MBq, iv after 60 mins; type: ADME, organism-based; conditions: in vivo, 1 h; method in brief: as §1
[36] = Metabolic stability in Wistar rat plasma at 30 MBq, iv after 20 mins; type: ADME, organism-based; conditions: read-out: Stability; method in brief: as §2
Femur [37] = test: Biodistribution in Wistar rat femur at ~20 MBq, iv after 5 mins; type: ADME, organism-based; conditions: in vivo; method in brief: as §1
Harderian gland [38] = test: Biodistribution in Wistar rat harderian gland at ~20 MBq, iv after 5 mins; type: ADME, organism-based; conditions: in vivo; method in brief: as §1
Kidney [39] = test: Biodistribution in Wistar rat kidney at ~20 MBq, iv after 5 mins; type: ADME, organism-based; conditions: in vivo; method in brief: as §1
Femur [40] = test: Biodistribution in Wistar rat femur at ~20 MBq, iv after 60 mins; type: ADME, organism-based; conditions: in vivo, 1 h; method in brief: as §1
Heart [41] = test: Biodistribution in Wistar rat heart at ~20 MBq, iv after 60 mins; type: ADME, organism-based; conditions: in vivo, 1 h; method in brief: as §1
Testes [42] = test: Biodistribution in Wistar rat testes at ~20 MBq, iv after 5 mins; type: ADME, organism-based, Testis; conditions: in vivo; method in brief: as §1
Lung [43] = test: Biodistribution in Wistar rat lung at ~20 MBq, iv after 60 mins; type: ADME, organism-based; conditions: in vivo, 1 h; method in brief: as §1
Blood [44] = test: Biodistribution in Wistar rat blood at ~20 MBq, iv after 5 mins; type: ADME, organism-based; conditions: in vivo; method in brief: as §1

In the case of `CS(=O)(=O)c1ccc(C2=C(c3ccc(O[11CH3])cc3)CCC2)cc1`, the Drug uptake [1] was 0.52 % ID/g, the Drug uptake (Testes [2]) was 0.09 % ID/g and the Drug uptake (Muscle tissue [3]) was 0.11 % ID/g. The remaining at 10 min [4] was 17%, the Drug uptake (Spleen [5]) was 0.21 % ID/g and the Drug uptake (Spleen [6]) was 0.32 % ID/g. It also gave a remaining at 0.5 h [7] of 5%, a Drug uptake (Brain [8]) of 0.59 % ID/g and a Drug uptake (Thymus [9]) of 0.2 % ID/g. It also gave a remaining at 1 min [10] of 95%, a Drug uptake (Pancreas [11]) of 0.78 % ID/g and a Drug uptake (Heart [12]) of 0.5 % ID/g. The Drug uptake (Adrenal [13]) was 1.33 % ID/g, the Drug uptake [14] was 0.53 % ID/g and the remaining at 20 min [15] was 8%. The remaining at 1 h [16] was 18%, the remaining at 10 min [17] was 35% and the Drug uptake [18] was 1.89 % ID/g. It also gave a Drug uptake (Pancreas [19]) of 0.52 % ID/g, a Drug uptake (Brain [20]) of 0.11 % ID/g and a Drug uptake (Muscle tissue [21]) of 0.32 % ID/g. It also gave a Drug uptake (Kidney [22]) of 0.26 % ID/g, a Drug uptake (Liver [23]) of 1.35 % ID/g and a Drug uptake (Lung [24]) of 0.59 % ID/g. It also gave a remaining at 1 h [25] of 2%, a remaining at 5 min [26] of 40% and a Drug uptake (Harderian gland [27]) of 0.42 % ID/g. It also gave a remaining at 1 min [28] of 97%, a Drug uptake (Adrenal [29]) of 0.57 % ID/g and a Drug uptake [30] of 0.67 % ID/g. It also gave a Drug uptake (Liver [31]) of 0.76 % ID/g, a Drug uptake (Thymus [32]) of 0.64 % ID/g and a remaining at 0.5 h [33] of 22%. For the same compound, the remaining at 5 min [34] was 57%, the Drug uptake (Blood [35]) was 0.18 % ID/g and the remaining at 20 min [36] was 26%. It also gave a Drug uptake (Femur [37]) of 0.34 % ID/g, a Drug uptake (Harderian gland [38]) of 1.06 % ID/g and a Drug uptake (Kidney [39]) of 0.62 % ID/g. The Drug uptake (Femur [40]) was 0.19 % ID/g, the Drug uptake (Heart [41]) was 0.16 % ID/g and the Drug uptake (Testes [42]) was 0.2 % ID/g. For the same compound, the Drug uptake (Lung [43]) was 0.19 % ID/g and the Drug uptake (Blood [44]) was 0.23 % ID/g.
